Measurements taken from ChEMBL document CHEMBL4342456, “Preventing Morphine-Seeking Behavior through the Re-Engineering of Vincamine's Biological Activity” (J Med Chem, 2020).
The source made the active and inactive calls. The rule behind the calls is not given here.

What was measured:
[1] = biological target: T1, Orexin receptor type 2 (Homo sapiens) (UniProt O43614); assay: (§1) Antagonist activity at human Gq-coupled HCRTR2 expressed in CHOK1 cells assessed as inhibition in Orexin A-induced beta-arrestin 2 recruitment at 20 uM incubated for 30 mins followed by Orexin A addition and measured after 90 or 180 mins by pathhunter beta-arrestin assay relative to control; format: cell-based
T1 sequence (whole entry): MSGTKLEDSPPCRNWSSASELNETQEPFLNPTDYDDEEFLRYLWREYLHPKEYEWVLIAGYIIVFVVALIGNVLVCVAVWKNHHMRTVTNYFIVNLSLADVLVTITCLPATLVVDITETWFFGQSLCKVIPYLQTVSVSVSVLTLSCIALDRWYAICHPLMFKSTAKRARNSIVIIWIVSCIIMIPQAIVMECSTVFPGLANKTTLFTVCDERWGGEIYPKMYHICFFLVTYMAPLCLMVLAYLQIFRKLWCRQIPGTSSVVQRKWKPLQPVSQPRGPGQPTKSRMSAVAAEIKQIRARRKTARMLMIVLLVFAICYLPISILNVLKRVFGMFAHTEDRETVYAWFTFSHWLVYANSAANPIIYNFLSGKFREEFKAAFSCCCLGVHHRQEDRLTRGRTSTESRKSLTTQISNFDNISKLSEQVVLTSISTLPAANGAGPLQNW
Procedure, shortened: (§2)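 PathHunter beta-arrestin recruitment, antagonist mode, run at DiscoverX. Cells seeded and held at 37 °C, then preincubated with test sample for 30 min at 37 °C or room temperature (1% vehicle). Agonist then added at EC80 for 90 or 180 min. IC50 comes from concentration–response runs in the same format.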

Mus musculus [2] = assay: Suppression of drug-induced cocaine-seeking behavior in C57BL/6J mouse assessed as reduction in morphine-conditioned place preference at 60 nmol, icv administered 20 mins prior to behavioral morphine addition measured twice weekly for 7 weeks; format: functional, organism-based; details: in the assay text read “morphine-seeking” for “cocaine-seeking”
Procedure, shortened: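 Male C57BL/6J mice, 7–11 weeks, 20–33 g. Three-compartment counterbalanced place conditioning. Test agent given i.c.v. in 10% Solutol HS 15/90% saline, 20 min before morphine (10 mg/kg i.p., in 0.9% saline). Mice then confined 40 min in the paired outer chamber. Saline i.p. conditioning in the opposite chamber followed 4 h later. Preference was scored in a 30 min automated test. n = 16–30/group; two-way ANOVA with Tukey post hoc.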

Orexin receptor type 2 = biological target: T2, Orexin receptor type 2 (Homo sapiens, UniProt O43614); assay: Antagonist activity at human Gq-coupled HCRTR2 expressed in CHOK1 cells assessed as inhibition in Orexin A-induced beta-arrestin 2 recruitment incubated for 30 mins followed by Orexin A addition and measured after 90 or 180 mins by pathhunter beta-arrestin assay; format: cell-based
T2 sequence (O43614 whole entry): T1 sequence (whole entry)
Procedure, shortened: as §2, with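 “min. […]” for “min.”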

[3] = biological target: T3, Prolactin-releasing peptide receptor (Homo sapiens) (UniProt P49683); assay: as §1, with “PRLHR” for “HCRTR2”, “prolactin releasing peptide (1 to 31)-induced” for “Orexin A-induced”, “prolactin releasing peptide (1 to 31)” for “Orexin A”; format: cell-based; procedure, shortened: as §2
T3 sequence (whole entry): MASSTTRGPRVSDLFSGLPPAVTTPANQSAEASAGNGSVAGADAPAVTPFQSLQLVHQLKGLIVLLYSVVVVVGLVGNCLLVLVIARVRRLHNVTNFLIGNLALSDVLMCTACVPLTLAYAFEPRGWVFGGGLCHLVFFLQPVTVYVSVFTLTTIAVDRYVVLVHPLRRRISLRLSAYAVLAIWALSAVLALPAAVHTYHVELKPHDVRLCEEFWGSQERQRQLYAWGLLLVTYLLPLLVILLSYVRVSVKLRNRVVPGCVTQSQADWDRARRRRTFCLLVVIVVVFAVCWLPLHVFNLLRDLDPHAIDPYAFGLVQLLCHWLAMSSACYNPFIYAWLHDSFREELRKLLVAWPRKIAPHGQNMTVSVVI

Prostacyclin receptor = Prostacyclin receptor (Homo sapiens, UniProt P43119); assay: Antagonist activity at human Gs-coupled PTGIR assessed as inhibition in beraprost-induced beta-arrestin 2 recruitment at 20 uM incubated for 30 mins followed by beraprost- addition and measured after 90 or 180 mins by pathhunter beta-arrestin assay relative to control; procedure, shortened: as §2
Chain of Prostacyclin receptor (P43119 whole entry): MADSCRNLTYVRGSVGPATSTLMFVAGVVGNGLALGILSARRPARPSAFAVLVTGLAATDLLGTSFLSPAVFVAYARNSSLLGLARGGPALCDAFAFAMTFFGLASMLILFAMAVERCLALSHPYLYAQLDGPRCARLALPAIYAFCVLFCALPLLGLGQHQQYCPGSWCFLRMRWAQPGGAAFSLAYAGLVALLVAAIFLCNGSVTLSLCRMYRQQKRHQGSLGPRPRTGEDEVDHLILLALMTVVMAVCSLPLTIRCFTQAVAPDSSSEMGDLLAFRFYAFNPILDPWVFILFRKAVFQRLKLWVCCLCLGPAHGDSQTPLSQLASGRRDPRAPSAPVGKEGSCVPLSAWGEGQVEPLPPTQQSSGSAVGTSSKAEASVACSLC

Cannabinoid receptor 2 = Cannabinoid receptor 2 (Homo sapiens, UniProt P34972); assay: (§3) Antagonist activity at human Gi/o-coupled CNR2 expressed in CHOK1 cells assessed as inhibition in CP55940-induced beta-arrestin 2 recruitment at 20 uM incubated for 30 mins followed by CP55940 addition and measured after 90 or 180 mins by pathhunter beta-arrestin assay relative to control; format: cell-based; procedure, shortened: as §2
Chain of Cannabinoid receptor 2 (P34972 whole entry): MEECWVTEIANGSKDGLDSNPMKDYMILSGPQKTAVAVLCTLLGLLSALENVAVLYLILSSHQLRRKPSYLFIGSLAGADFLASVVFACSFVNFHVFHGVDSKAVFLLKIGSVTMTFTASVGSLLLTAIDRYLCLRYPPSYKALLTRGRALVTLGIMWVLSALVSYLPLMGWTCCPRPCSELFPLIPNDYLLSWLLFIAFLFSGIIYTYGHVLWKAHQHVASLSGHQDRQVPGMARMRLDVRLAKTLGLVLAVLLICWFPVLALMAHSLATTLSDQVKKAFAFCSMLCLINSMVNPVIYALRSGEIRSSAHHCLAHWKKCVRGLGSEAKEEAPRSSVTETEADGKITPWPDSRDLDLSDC

[4] = biological target: D(2) dopamine receptor (Homo sapiens) (UniProt P14416); assay: Antagonist activity at human Gi/o-coupled DRD2L expressed in CHOK1 cells assessed as inhibition in dopamine-induced beta-arrestin 2 recruitment at 20 uM incubated for 30 mins followed by dopamine addition and measured after 90 or 180 mins by pathhunter beta-arrestin assay relative to control; format: cell-based; procedure, shortened: as §2
Chain of D(2) dopamine receptor (Homo sapiens) (P14416 whole entry): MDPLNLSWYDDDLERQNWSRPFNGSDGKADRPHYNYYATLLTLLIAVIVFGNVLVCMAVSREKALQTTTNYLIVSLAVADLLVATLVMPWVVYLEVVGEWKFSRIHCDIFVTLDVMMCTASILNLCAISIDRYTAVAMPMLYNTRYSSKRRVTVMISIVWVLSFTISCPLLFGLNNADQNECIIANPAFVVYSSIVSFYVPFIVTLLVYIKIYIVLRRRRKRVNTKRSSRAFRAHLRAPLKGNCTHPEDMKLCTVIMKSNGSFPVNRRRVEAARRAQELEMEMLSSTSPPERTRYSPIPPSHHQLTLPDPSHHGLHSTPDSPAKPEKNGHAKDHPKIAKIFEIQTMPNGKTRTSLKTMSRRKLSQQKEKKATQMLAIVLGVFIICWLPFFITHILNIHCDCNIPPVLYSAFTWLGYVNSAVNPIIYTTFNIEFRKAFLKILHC

[5] = biological target: T4, Muscarinic acetylcholine receptor M4 (Homo sapiens) (UniProt P08173); assay: as §3, with “Gs/Gi/o-coupled CHRM4” for “Gi/o-coupled CNR2”, “acetylcholine-induced” for “CP55940-induced”, “acetylcholine” for “CP55940”; format: cell-based; procedure, shortened: as §2
T4 sequence (whole entry): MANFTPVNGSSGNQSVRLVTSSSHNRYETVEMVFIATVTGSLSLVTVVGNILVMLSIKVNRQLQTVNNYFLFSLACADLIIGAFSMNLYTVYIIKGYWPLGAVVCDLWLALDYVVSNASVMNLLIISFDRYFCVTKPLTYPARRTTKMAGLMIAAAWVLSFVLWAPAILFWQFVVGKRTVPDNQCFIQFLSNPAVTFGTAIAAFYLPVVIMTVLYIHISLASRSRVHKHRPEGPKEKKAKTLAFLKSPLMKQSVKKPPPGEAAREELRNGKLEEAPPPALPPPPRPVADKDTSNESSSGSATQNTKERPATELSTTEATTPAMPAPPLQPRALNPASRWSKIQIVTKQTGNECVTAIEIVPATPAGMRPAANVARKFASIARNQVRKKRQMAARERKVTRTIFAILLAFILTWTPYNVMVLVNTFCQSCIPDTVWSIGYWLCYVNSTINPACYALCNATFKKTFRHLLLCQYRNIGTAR

[6] = biological target: C-X-C chemokine receptor type 4 (Homo sapiens) (UniProt P61073); assay: Antagonist activity at human Gi/o-coupled CXCR4 expressed in mouse C2C12 cells assessed as inhibition in CXCL12-induced beta-arrestin 2 recruitment at 20 uM incubated for 30 mins followed by CXCL12 addition and measured after 90 or 180 mins by pathhunter beta-arrestin assay relative to control; format: cell-based; procedure, shortened: as §2
Chain of C-X-C chemokine receptor type 4 (Homo sapiens) (P61073 whole entry): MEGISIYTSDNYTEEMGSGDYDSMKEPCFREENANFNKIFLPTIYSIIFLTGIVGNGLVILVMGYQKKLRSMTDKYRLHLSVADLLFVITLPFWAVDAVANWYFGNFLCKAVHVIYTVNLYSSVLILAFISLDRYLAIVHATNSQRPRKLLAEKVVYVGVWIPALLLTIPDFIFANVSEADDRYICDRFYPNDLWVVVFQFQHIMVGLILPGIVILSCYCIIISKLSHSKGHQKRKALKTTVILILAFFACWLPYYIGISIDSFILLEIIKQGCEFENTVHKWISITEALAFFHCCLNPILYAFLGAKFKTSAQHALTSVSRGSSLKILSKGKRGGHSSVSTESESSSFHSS

Mus musculus [7] = assay: Suppression of drug-induced morphine-seeking behavior in C57BL/6J mouse assessed as reduction in stress-induced reinstatement of morphine-CPP at 60 nmol, icv administered 15 mins prior to testing by forced swim test

`CC[C@@]12CCCN3CCc4c([nH]c5ccccc45)[C@]31N(Cc1cn(Cc3ccccc3)nn1)C(=O)C2` was tested, and the inhibition [1] was 80%, the Activity (Mus musculus [2]) was “Active” and the IC50 (Orexin receptor type 2) was 2260 nM. It also gave an inhibition [3] of 59%, an inhibition (Prostacyclin receptor) of 75% and an inhibition (Cannabinoid receptor 2) of 60%. It also gave an inhibition [4] of 15%, an inhibition [5] of 75% and an inhibition [6] of 34%. The Activity (Mus musculus [7]) was “Active”.
